# HKDC1 inh: inhibitors of human hexokinase HKDC1. Q2TB90. recombinant HKDC1, G6PDH/diaphorase resazurin coupled fluorescence. inhibition, % at 20 µM. hit rate 0.16% among 340,000. AID 493160;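 active = inhibition above about 35% when tested at 20 µM, limit read from the data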;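 also: plate controls were DMSO wells with enzyme for no effect and DMSO wells lacking enzyme for full effect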
#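 Test system: Recombinant HKDC1 (HK5) hexokinase enzyme, produced in-house | Input: HKDC1 at 5 µg/mL | Buffer or medium: Tris pH 8.0 buffer with MgCl2, Tween-20, BSA, BME | Schedule: 90 min reaction incubation at room temperature, dark | Technique: Resazurin-to-resorufin fluorescence via G6PDH and diaphorase coupling, 525/613 nm | Controls: DMSO wells with and without enzyme mix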
# EP2 antag: blocks the human prostaglandin E2 receptor EP2 | P43116 | C6 glioma cells expressing human EP2, cAMP TR-FRET; cells stimulated with saturating PGE2 | inhibition, % at 25 µM | hit rate 0.52% among 260,000;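 active = percent inhibition above 40 after rounding to a whole number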;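 also: rat C6 glioma host cells with rolipram phosphodiesterase inhibitor present; the protocol text gives 20 µM as final concentration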
# Target sequence (P43116 whole entry, looked up): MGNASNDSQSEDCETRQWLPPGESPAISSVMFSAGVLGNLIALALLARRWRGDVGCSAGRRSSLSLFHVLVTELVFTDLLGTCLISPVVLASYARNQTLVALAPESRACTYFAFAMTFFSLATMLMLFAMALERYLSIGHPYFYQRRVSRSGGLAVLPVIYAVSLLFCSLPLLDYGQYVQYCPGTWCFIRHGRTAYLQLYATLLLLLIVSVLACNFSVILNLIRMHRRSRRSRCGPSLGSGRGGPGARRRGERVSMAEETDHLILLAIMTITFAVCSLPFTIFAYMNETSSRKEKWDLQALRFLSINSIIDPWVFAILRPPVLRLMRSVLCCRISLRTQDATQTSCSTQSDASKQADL
# PHOSPHO1 block: PHOSPHO1 (human) inhibition; hit rate 1.1% among 290,000; inhibition, % at 13.3 µM; AID 1565; Q8TCT1; recombinant PHOSPHO1, absorbance phosphatase assay; in the data active = inhibition above about 60%
# Target sequence (Q8TCT1 whole entry, looked up): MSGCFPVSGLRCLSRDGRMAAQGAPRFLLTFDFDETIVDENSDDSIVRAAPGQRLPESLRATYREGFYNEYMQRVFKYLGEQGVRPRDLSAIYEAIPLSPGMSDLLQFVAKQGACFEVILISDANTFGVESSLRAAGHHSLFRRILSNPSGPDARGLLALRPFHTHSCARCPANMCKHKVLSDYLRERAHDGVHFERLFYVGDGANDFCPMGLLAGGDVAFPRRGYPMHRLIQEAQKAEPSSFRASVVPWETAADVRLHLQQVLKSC
# EP2 mod: modulates human prostaglandin E2 receptor EP2 signaling. P43116. EP2-expressing cells, cAMP HTRF FRET, PGE2 co-stimulation. induction, % at 25 µM. hit rate 0.83% among 260,000. AID 940;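 active = compounds whose cAMP rise, as percent of the full-agonist control response, exceeds 60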;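 also: rat C6 glioma line stably carrying human EP2 under a CMV promoter; the protocol text gives 20 µM as final concentration; 100% = response of wells given 1 µM PGE2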
# Tb hexokinase: T. brucei hexokinase 1 inhibition; recombinant TbHK1, G6PDH-coupled NADH A340; inhibition, % at 10 µM; hit rate 0.11% among 220,000; AID 1430;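 active = inhibition of 50% or more in the single-dose primary screen; inactive = inhibition below 50%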
# PfG6PD inh: PfG6PD (Plasmodium falciparum) enzyme inhibition; PfGluPho enzyme, NADPH resazurin-diaphorase fluorescence; inhibition, % at 20 µM; hit rate 0.78% among 350,000;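 active = inhibition reaching at least a set limit at 20 µM in the primary screen, cut at about 59% in these data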;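 also: 0% = DMSO wells with substrate and 100% = DMSO wells lacking glucose-6-phosphate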
# PfG6PD confirm: PfG6PD inhibition, single-dose confirmed; hit rate 34% among 2,400; recombinant PfGluPho, NADPH-diaphorase-resazurin fluorescence; inhibition, % at 20 µM; shares compounds with PfG6PD inh;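 active = inhibition of at least 50% at 20 µM in any single replicate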;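 also: 0% = DMSO with substrate and 100% = DMSO lacking glucose-6-phosphate substrate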
# Diaphorase 10uM: counter-screen for P. falciparum G6PD inhibitors: diaphorase inhibitors, oxidizers; hit rate 39% among 820; diaphorase-coupled resazurin reduction, fluorescence, NADPH 10 uM; shares compounds with PfG6PD inh; inhibition, % at 20 µM;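 active = average inhibition reaching 50% or more with the compound at 20 µM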;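 also: resorufin red fluorescence formed as diaphorase reduces resazurin using NADPH; 0% = DMSO with enzyme and 100% = DMSO without enzyme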
# Diaph ctr 30uM: diaphorase inhibition or oxidation at 30 uM NADPH; shares compounds with PfG6PD inh; inhibition, % at 20 µM; hit rate 29% among 820; Diaphorase/resazurin coupled assay, resorufin fluorescence;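 active = inhibition averaging 50% or more, tested at 20 µM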;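 also: 0% = DMSO with enzyme and 100% = DMSO wells lacking diaphorase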
# Active calls of the source: *; / = not tested or not shown; ! = not confirmed by another sample. A selection: hits, their analogues and other compounds. The true share with any hit is near 2.5%.
SMILES,HKDC1 inh,EP2 antag,PHOSPHO1 block,EP2 mod,Tb hexokinase,PfG6PD inh,PfG6PD confirm,others
Cc1ccc(OS(=O)(=O)c2c(C)nn(C)c2Cl)c(C)c1,-1,/,38,/,/,75*,34,
O=[N+]([O-])c1c(NCCCO)cc(Sc2nc3ccccc3s2)c2nonc12,11,/,-100,-34,0,77*,54*,Diaphorase 10uM=-2;Diaph ctr 30uM=-2
CC1CCN(S(=O)(=O)c2ccc(NC(=O)CSc3nc4ccccc4o3)cc2)CC1,/,9,/,-15,/,/,/,
CCOc1ccc(-c2csc(N)c2C(=O)OC)cc1,-10,13,62*,25,1,66*,10,
Cc1cc2cc(CN(C(=S)NCc3ccccc3)C3CCCCC3)c(=O)[nH]c2cc1C,/,11,/,22,/,/,/,
Cc1cccc(C(=O)Nc2sc3c(c2C(=O)O)CCC3)c1,3,9,28,-11,7,60*,18,
COc1cc(-c2c(-c3cc(OC)c(OC)c(OC)c3)noc2C)ccc1F,1,/,10,/,/,63*,14,
CCN(CC)C(=O)CSc1nnc(-c2ccncc2)n1-c1ccc(C)c(C)c1,/,3,/,-9,/,/,/,
NNC(=O)CN1C(c2ccccc2Br)=Nc2ccc(Br)cc2C1c1ccccc1 (stereo not given),0,8,-16,-15,-13,88*,60*,Diaphorase 10uM=54*;Diaph ctr 30uM=34
O=C(CSc1nnc(-c2ccc(F)cc2)o1)N1CCOCC1,/,11,/,12,/,/,/,
Cc1ccc(OCCn2cc(C=O)c3ccccc32)cc1,-2,/,31,/,/,12,/,
Cc1ccc(-c2c3c([nH]c(=S)c2C#N)CCCC3)o1,2,15,84*,34,1,59*,34,
Nc1c(C(=O)OCC2CCCO2)c2nc3ccccc3nc2n1C1CCCC1 (stereo not given),7,6,14,/,-10,49,20,
O=c1c(O)c(-c2cc(O)c(O)c(O)c2)oc2cc(O)cc(O)c12,3,17,/,-3,/,67*,47,
Cc1ccc(S(=O)(=O)N2CCC(C(=O)NC3CC(C)(C)NC(C)(C)C3)CC2)cc1,3,/,53,/,/,-10,/,
O=C(CCCSc1nc2ccccc2[nH]1)c1ccc2c(c1)OCCO2,/,6,/,-93,/,/,/,
CCOc1ccc(C(=S)NC2CCCCC2)cc1OCC,-6,/,/,/,/,65*,23,
Cc1ccc2nc(-c3ccc(NC(=S)NC4CC(C)(C)NC(C)(C)C4)cc3)sc2c1,-5,12,-21,-53,-9,93*,111*,Diaphorase 10uM=-16;Diaph ctr 30uM=-1
Cc1ccc(NC2Sc3ccccc3NC2=O)cc1Cl (stereo not given),-5,13,48,-44,6,82*,-6,
COc1ccccc1C1(O)CCN(Cc2ccc(N3CCCC3=O)cc2)CC1,/,5,/,-6,/,/,/,
O=C(Cn1nc(C(F)(F)F)c2c1CCCC2)NCc1ccccc1,/,8,/,-11,/,/,/,
COc1cccc(CC(=O)N2CCC(O)(c3cccnc3)CC2)c1,/,0,/,5,/,/,/,
COc1ccc2ccccc2c1C1CC(=O)N2CN(Cc3ccco3)CSC2=C1C#N (stereo not given),13,4,72*,-8,-27,68*,42,
O=C1C=C(c2ccccc2)C(=O)N1Nc1ccccc1,7,84*,9,-42,-8,60*,45,
CC1(C)Cc2c(sc3nc4[nH][nH]c(=S)n4c(=O)c23)CO1,/,8,/,0,/,/,/,
SMILES,HKDC1 inh,EP2 antag,PHOSPHO1 block,EP2 mod,Tb hexokinase,PfG6PD inh,PfG6PD confirm,others
Cc1cc(C)cc(OCC(=O)Nc2ccc(S(=O)(=O)Nc3cc(C)nc(C)n3)cc2)c1,/,7,/,9,/,/,/,
Oc1ccc(NCc2ccccc2OCc2ccccc2)cc1,15,4,-9,31,14,73*,50*,Diaphorase 10uM=-10;Diaph ctr 30uM=-16
Cc1ccc(C2=CSC3=NCCN23)c(C)c1,-6,12,57,-6,0,63*,24,
COc1ccccc1CCNC(=O)CSc1nc(-c2cccs2)cc(C(F)(F)F)n1,/,16,/,-111,/,/,/,
Cc1cccc(C(=O)Nc2nnc(S(=O)(=O)N3CCOCC3)s2)c1,-3,/,24,/,/,68*,61*,Diaphorase 10uM=48;Diaph ctr 30uM=41
CC(C)c1nnc(NC(=O)c2ccc3ccccc3c2)s1,-2,/,33,/,/,74*,30,
CC(=O)c1ccc(Nc2ccc(-c3ccccc3F)nn2)cc1,3,4,12,-41,-21,79*,36,
Cc1ccc(S(=O)(=O)NCCSc2nnc3nc(C)cc(C)n23)cc1,/,10,/,23,/,/,/,
Cc1cc(-c2ccccc2)c2c(=O)n(-c3ccccc3)[nH]c2n1,7,/,24,/,/,4,/,
O=[N+]([O-])c1ccc(CN2CCOCCOCCN(Cc3ccc([N+](=O)[O-])cc3)CCOCC2)cc1,-2,8,-10,25,-1,62*,-4,
Cn1c(-c2ccc(Br)o2)nc2ccccc21,-4,14,7,3,-6,20,/,
COc1cc(C(=O)O/N=C2\C=CC(=O)C=C2C)cc(OC)c1OC,-7,4,4,-2,-6,67*,63*,Diaphorase 10uM=27;Diaph ctr 30uM=15
Cc1cc2[nH]c3c4ccccc4nc(C)c3c2cc1C,4,/,/,/,/,75*,8,
CCOC(=O)c1cnc2ccc(Br)cc2c1NCCO,-10,10,1,0,-16,65*,16,
COC(=O)C1CCN(CC(=O)Nc2ccccc2Sc2ccccc2)CC1,-4,6,46,59,-10,17,/,
NCCNc1ccc(C(=O)N2c3ccccc3Sc3ccccc32)cc1[N+](=O)[O-],6,/,36,/,/,69*,92*,Diaphorase 10uM=17;Diaph ctr 30uM=14
O=C(CN(Cc1ccc(Br)cc1)S(=O)(=O)c1ccccc1)NCc1cccnc1,2,/,-97,/,/,63*,27,
COc1ccc(-n2nnnc2SCC(=O)Nc2ccc(Cl)cc2)cc1,/,9,/,-15,/,/,/,
Cc1nc2ccc(NC3=NCCCCC3)cc2s1,1,11,21,-4,-5,64*,38,
CCC1(CC)Cc2ccccc2-c2nc(NN)[nH]c(=O)c21,5,8,-6,-36,-19,76*,31,
S=c1ncc2[nH]c(=S)[nH]c2[nH]1,0,/,/,/,/,68*,59*,Diaphorase 10uM=-21;Diaph ctr 30uM=2
Nc1c(C(=O)NCc2ccco2)sc2nc(N3CCOCC3)c3c(c12)CCCC3,9,20,92*,6,-1,66*,-1,
Cc1ccc2c(c1)[nH]c1c(N3CCN(Cc4ccccc4)CC3)ncnc12,3,7,21,-44,-20,61*,-22,
